# In ChEMBL document CHEMBL1152355, “Application of a 3,3-diphenylpentane skeleton as a multi-template for creation of HMG-CoA reductase inhibitors” (Bioorg Med Chem Lett, 2009):
# Experiments:
# [1] = target: T1, 3-hydroxy-3-methylglutaryl-coenzyme A reductase (Rattus norvegicus, UniProt P51639); experiment: Inhibition of rat HMG-CoA reductase using 3.7 MBq DL-[3-14C]HMG-CoA
# T1 sequence (P51639 whole entry): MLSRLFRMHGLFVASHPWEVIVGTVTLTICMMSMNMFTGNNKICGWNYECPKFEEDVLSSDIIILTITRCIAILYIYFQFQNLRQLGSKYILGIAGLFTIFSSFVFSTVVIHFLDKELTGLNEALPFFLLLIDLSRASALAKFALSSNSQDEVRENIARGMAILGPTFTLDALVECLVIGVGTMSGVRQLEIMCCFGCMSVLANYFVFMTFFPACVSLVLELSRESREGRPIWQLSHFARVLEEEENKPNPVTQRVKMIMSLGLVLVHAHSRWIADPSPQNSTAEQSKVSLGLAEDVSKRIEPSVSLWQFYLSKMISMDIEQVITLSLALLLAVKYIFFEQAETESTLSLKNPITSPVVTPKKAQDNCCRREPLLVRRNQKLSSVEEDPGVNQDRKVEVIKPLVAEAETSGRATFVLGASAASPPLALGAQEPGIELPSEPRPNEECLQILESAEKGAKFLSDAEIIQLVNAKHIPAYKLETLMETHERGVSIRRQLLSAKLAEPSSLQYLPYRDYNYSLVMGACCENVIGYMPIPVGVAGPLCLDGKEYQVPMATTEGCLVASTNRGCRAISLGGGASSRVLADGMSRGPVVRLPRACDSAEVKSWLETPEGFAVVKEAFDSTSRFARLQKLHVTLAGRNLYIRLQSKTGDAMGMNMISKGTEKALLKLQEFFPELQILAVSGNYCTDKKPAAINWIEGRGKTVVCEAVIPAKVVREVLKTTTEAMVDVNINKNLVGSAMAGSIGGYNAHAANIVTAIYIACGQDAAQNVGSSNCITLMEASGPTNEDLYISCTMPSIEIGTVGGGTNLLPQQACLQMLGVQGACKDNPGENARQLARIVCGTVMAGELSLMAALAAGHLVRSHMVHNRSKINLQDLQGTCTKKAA
# In short: (§1)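 Rat HMG-CoA reductase (method A): 3.7 MBq DL-[3-14C]HMG-CoA with 10 mg microsomal protein, 37 °C for 30 min. The reaction was stopped with 2 M HCl and metabolites were converted to mevalonolactone. Products were separated by silica TLC in acetone/benzene (1:1 v/v), and spot radioactivity was read by bioimaging analyzer.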
# [2] = target: T1, 3-hydroxy-3-methylglutaryl-coenzyme A reductase; experiment: Inhibition of rat HMG-CoA reductase at 100 mM using 3.7 MBq DL-[3-14C]HMG-CoA; in short: as §1
# [3] = target: T1, 3-hydroxy-3-methylglutaryl-coenzyme A reductase; experiment: Inhibition of rat HMG-CoA reductase using 0.37 MBq DL-[3-14C]HMG-CoA
# In short: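 Method B used the lower substrate level, 0.37 MBq DL-[3-14C]HMG-CoA, with rat microsomal fraction (10 mg protein) at 37 °C for 30 min. Stopped with 2 M HCl, with conversion to mevalonolactone. Separation was on silica TLC with acetone/benzene 1:1, and radioactivity per spot was quantified by bioimaging. The IC50 was taken from this readout.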
IC50 [3],Compound,also measured
150 nM,CCC(CC)(c1ccccc1)c1ccc(/C=C/[C@@H](O)C[C@@H](O)CC(=O)O)c(-c2ccc(F)cc2)c1,–
1800 nM,CCC(CC)(c1ccccc1)c1ccc(/C=C/[C@@H](O)C[C@@H](O)CC(=O)O)c(C(C)C)c1,–

# Continued, compound first:
Compound,IC50 [3],also measured
CCC(CC)(c1cccc(F)c1)c1ccc(/C=C/[C@@H](O)C[C@@H](O)CC(=O)O)c(C(C)C)c1,–,IC50 [1]: 92000 nM
CCC(CC)(c1ccc(F)cc1)c1ccc(/C=C/[C@@H](O)C[C@@H](O)CC(=O)[O-])cc1.[Na+],–,IC50 [2]: Not Active
CC[C@H](C)C(=O)O[C@H]1CCC=C2C=C[C@H](C)[C@H](CC[C@@H]3C[C@@H](O)CC(=O)O3)[C@H]21 [MEVASTATIN],40 nM,–
